In the library only some 4.6% were active in any assay of this set; here they are far more common.
ALR inh: human ALR oxidase inhibition via reduced H2O2 | P55789 | purified ALR, DTT oxidation, H2O2 HRP-luminol luminescence | inhibition, % (test concentration not listed) | 290,000 compounds, 3.8% hits | AID 485317;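 active = mean replicate inhibition above about 79%, with every replicate also reaching it, limit read from the data; inconclusive = only one of the two criteria met; inactive = mean below limit and not every replicate reaching it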
Target sequence (P55789 whole entry, looked up): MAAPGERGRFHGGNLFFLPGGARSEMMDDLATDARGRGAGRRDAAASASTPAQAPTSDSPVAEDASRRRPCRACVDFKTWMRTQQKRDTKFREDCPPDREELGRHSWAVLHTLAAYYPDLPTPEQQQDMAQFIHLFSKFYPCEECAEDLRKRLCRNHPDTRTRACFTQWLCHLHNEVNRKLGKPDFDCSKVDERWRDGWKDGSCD
Arrestin-AP2 inh: blocks beta-arrestin peptide binding to AP2 adaptin | FITC-arrestin peptide / GST-AP2 beads, flow cytometry; AP2 beta2 appendage carries R879A mutation | inhibition, % at 10 µM | 340,000 compounds, 0.31% hits;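 active = inhibition above a set limit, near 3 SD of compounds lacking own fluorescence, cut at about 54% in these data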;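 also: plate controls were DMSO wells for no effect and 5 µM unlabelled arrestin peptide for full effect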
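Material – AP2 appendage R879A on GSH beads · Buffer or medium – PBS with 0.05% Tween 20 and 0.1% BSA · Probe or stimulus – fluorescein-tagged arrestin peptide at 50 nM final · Incubation – compound with beads 12 min RT, then probe 1 h RT · Detection – high-throughput flow cytometry of beads, ex 488, em 535 nm · Evaluation – percent response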
PolyA inh: yeast polyadenylation inhibition; AID 1875; activity score, % at 12 µM; 300,000 compounds, 0.02% hits; S. cerevisiae SKY197-pL101 polyadenylation reporter, beta-gal luminescence; efflux-impaired pdr1/pdr3 knockout yeast; score 100 = 6 SD above DMSO;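 active = lowest replicate activity score at least 50, where 100 means six control SD above control mean; inconclusive = lowest score under 50 but half or more replicates reach 50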;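 also: yeast exposed to compound for 9 h at 30 °C; higher score means more reporter readthrough which indicates perturbed polyadenylation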
NALP3 yeast inh: blocks the NALP3 inflammasome reconstituted in yeast | Yeast reconstituted NLRP3/ASC/caspase-1, beta-gal luminescence, 24 h | inhibition, % at 10 µM | 330,000 compounds, 0.39% hits;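 active = inhibition of 50% or more; inactive = inhibition below 50%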;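 also: plate controls were induced DMSO wells for no effect and uninduced yeast grown without galactose for full effect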
NALP1 inh: NALP1 inhibition | S. cerevisiae NALP1/ASC/caspase-1 growth, X-gal OD620, 72 h | inhibition, % at 10 µM | 280,000 compounds, 0.61% hits | AID 2071; in the data active = inhibition mostly above about 24%, no sharp cut-off; inactive = mostly below about 32%
Pemphigus Ab inh: inhibitors of pemphigus antibody binding to human desmoglein-3; binding (percent of control), % at 10 µM; 310,000 compounds, 0.48% hits; P32926; DSG3-coupled beads, scFv-anti-DSG3-GFP binding, flow cytometry; hits give low values;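 active = binding more than 3 SD below its plate's average and above zero; inconclusive = below that plate limit but binding exactly zero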;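 also: hits lower antibody fragment binding to DSG3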
* hit, by the source's call; ? = inconclusive; nt = no result shown.

SMILES	ALR inh	Arrestin-AP2 inh	PolyA inh	NALP3 yeast inh	NALP1 inh	Pemphigus Ab inh
CCN=c1scc(C)n1/N=C/c1cc(Br)c(O)c(Br)c1	69.7	7.0	-16.3	39.2	8.5	100.4
O=C(NCc1ccco1)c1ccc(Oc2ccccc2)cc1	90.5*	0.7	14.9	34.9	40.0*	99.3
O=C(COC(=O)c1ccc(O)cc1)Nc1cc(C(F)(F)F)ccc1N1CCOCC1	-2.4	18.8	nt	22.0	nt	102.2
COc1ccc2oc3cc(C)[n+]([O-])c(-c4ccc(C)cc4)c3c2c1	93.3*	-1.6	-18.2	2.9	28.3	109.2
Cc1cc(C)cc(N2C(=O)CC(Sc3nnnn3-c3ccccc3)C2=O)c1 (stereo unspecified)	8.5	10.9	2.9	32.9	42.6*	96.8
Fc1ccc(-c2csc(-c3ccncc3)n2)cc1	3.7	4.5	-25.3	-33.4	-0.2	101.0
Cc1cc(C)c(C(=O)NC2CC(C)(C)Cc3c2cnn3-c2ccccc2)o1 (stereo unspecified)	87.1*	18.4	-4.3	-9.7	12.3	105.3
CN(C)c1ccc(/C=N/NS(=O)(=O)c2ccc(Br)cc2)cc1	89.6*	14.6	-7.1	9.0	14.6	101.2
Cc1ccccc1-c1nc2c3ccccc3nc(=S)n2[nH]1	nt	20.4	-4.8	nt	-48.4	98.8
CC1(C)CCCC2(C)C(OCCO)=CC(=O)C=C12 (stereo unspecified)	nt	nt	nt	nt	nt	98.3
O=C(NNc1ccccc1)c1ccc(Cl)c(Cl)c1	nt	-5.2	nt	nt	nt	88.9
COc1ccccc1NC(=O)CN1CCN(CC(=O)Nc2ccc3c(c2)OCO3)CC1	27.7	4.4	nt	12.0	15.9	nt
Cc1ccc(C(=O)NCCSCc2ccc(Cl)cc2Cl)cc1[N+](=O)[O-]	88.6*	0.6	-7.6	31.3	20.6	93.4
CN(C)c1ccc(NC(=O)COC(=O)CNC(=O)c2cccs2)cc1	95.9*	-5.4	nt	1.4	nt	94.4
NC(=S)NNc1ccnc2cc(Cl)ccc12	103.3*	2.0	-4.8	17.2	-9.7	103.3
Cc1ccc(NC(=O)COc2ccccc2C(N)=O)cc1S(=O)(=O)N1CCCCCC1	nt	26.2	nt	-2.0	nt	96.0
O=c1[nH]nc(Sc2ccccc2)c(=S)[nH]1	nt	nt	nt	nt	nt	93.0
COc1ccc(CNC(=O)c2cccc(N(C)C)c2)cc1	82.7*	20.9	-0.9	24.0	14.2	101.7
CNC(=O)C[C@@H]1C(=O)N(c2ccc(OC)cc2)CC1(C)C	nt	nt	nt	nt	nt	99.0
C=CCN1C(=O)c2ccc(C(=O)OCC(=O)N3CCN(c4ccccc4)CC3)cc2C1=O	5.5	40.0	-22.6	5.8	nt	98.4
CNC(=O)CSc1nnc(-c2ccccc2)n1C	-0.9	3.1	10.2	13.4	-13.7	104.9
CCCCCCC(=O)N/N=C/c1ccco1	97.3*	-5.8	27.3	-1.9	8.7	104.1
COc1ccc2[nH]c(C(=O)O)c(NS(=O)(=O)c3ccc(C)cc3C)c2c1	98.2*	-1.2	11.0	8.9	15.8	103.3
O=C(O)Cc1ccc(O)c(F)c1	nt	-10.3	-6.7	23.1	8.1	67.8*
O=C(O)CCCCCNc1nc(=S)[nH]c2ccccc12	82.3*	3.1	-0.1	3.5	28.0	96.4
SMILES	ALR inh	Arrestin-AP2 inh	PolyA inh	NALP3 yeast inh	NALP1 inh	Pemphigus Ab inh
COc1cc(/C=N/NC(=O)c2cc(C)oc2C)cc(OC)c1OC	0.0	1.9	11.4	7.4	-1.7	98.5
COc1ccc(NCc2ccc(OC)c(Cn3ccnc3)c2)c(OC)c1	98.9*	41.1	-5.9	30.1	6.5	106.6
O=[N+]([O-])c1cccc(N/N=C/c2cc([N+](=O)[O-])ccc2O)c1	95.6*	7.8	-16.4	32.9	-4.1	106.0
N#CC1=C(SCc2ccccc2)NC(=O)CC1c1cccc(O)c1 (stereo unspecified)	4.1	-16.4	21.5	20.3	6.9	83.0*
O=C(Nc1ccc(NC(=O)N2CCN(c3ccccc3O)CC2)cc1)N1CCN(c2ccccc2O)CC1	2.1	15.1	-0.4	26.6	2.5	53.9*
Cc1cc(C)n(-c2ccc(C(=O)N3CCN(S(=O)(=O)c4ccc(Br)cc4Cl)CC3)cc2)n1	nt	nt	nt	nt	nt	96.2
C[C@@H](C(=O)Nc1nccs1)N1C(=O)C2CC=CCC2C1=O (stereo partly specified)	-4.6	-5.8	nt	4.4	nt	93.1
Cc1nc([N+](=O)[O-])c(Br)n1CC(=O)c1ccc(Cl)cc1	97.2*	9.8	-14.9	11.4	58.0	105.6
Cc1ccsc1/C=C1/NC(=O)N(Cc2ccc(F)cc2)C1=O	-0.7	nt	-19.4	8.8	33.5*	103.5
CC(=O)C1=C(C)NC(SCc2ccc(C#N)cc2)=C(C#N)C1c1ccco1 (stereo unspecified)	32.8	30.1	nt	nt	27.8	nt
O=c1c(O)c(-c2cc(O)c(O)c(O)c2)oc2cc(O)cc(O)c12	99.1*	-1.6	nt	13.7	nt	99.7
CC(=O)Nc1ccc(SC[C@H](Cc2ccccc2)N2CC[C@@H](C(C)(C)C)CCC2=O)cc1	98.7*	2.5	nt	14.8	nt	106.1
O=C(O)c1ccc(C(S(=O)(=O)c2ccccc2)S(=O)(=O)c2ccccc2)cc1	nt	nt	nt	nt	nt	102.7
COc1ccccc1/C=C/C(=O)OCC(=O)NC1CCCCCCC1	48.1	-9.7	nt	-0.8	nt	nt
NS(=O)(=O)c1ccc(N2N=C(c3ccccc3)CC2c2ccccc2)cc1 (stereo unspecified)	-12.3	0.7	-10.6	1.0	21.9	94.2
Cc1ccc(S(=O)(=O)NNC(=O)C(=O)NNc2ccccn2)cc1	95.2*	3.8	-0.5	1.3	-15.5	107.5
CCn1c(CN2CCCCCC2=O)nnc1SCc1cnc(-c2ccccc2)s1	98.6*	3.1	0.0	1.9	-16.8	nt
Cc1occc1C(=O)N=Nc1c(O)n(C)c2ccccc12	-18.2	12.7	-4.6	35.8	33.0	83.7*
COc1ccc2c(c1)c(C(=O)N/N=C/c1ccc(Br)cc1)c(C)n2C	nt	14.7	1.5	19.7	nt	nt
N#Cc1ccccc1CSc1nc(O)cc(=O)[nH]1	-7.2	-4.3	6.3	-9.9	15.1	65.4
COc1ccccc1NC(=O)c1cc2cc(Br)ccc2cc1O	5.6	4.9	-22.9	nt	20.3	91.2
CCCc1nnc(NC(=O)CCC(=O)N2CCN(Cc3cc(Cl)ccc3OC)CC2)s1	-2.2	26.2	0.3	12.6	15.5	94.8
CC(=NNC(=O)c1ccncc1)c1cc(Cl)ccc1Cl	nt	-13.7	nt	nt	nt	86.3
O=C(CSc1nc(-c2ccccc2)cc(=O)[nH]1)NCc1ccc2c(c1)OCO2	-2.6	23.2	?	26.2	7.8	67.9*

Source: PubChem (several laboratories)
